According to ChEMBL document CHEMBL4011629, “New Disubstituted Quindoline Derivatives Inhibiting Burkitt's Lymphoma Cell Proliferation by Impeding c-MYC Transcription” (J Med Chem, 2017):
Active and inactive are the calls of the source. The calls are words filed in the database; no cut-off is given here.

Columns and labels:
Mus musculus [1] = test: Toxicity in NOD/SCID nude mouse xenografted with human Raji cells assessed as reduction in body weight at 1 mg/kg, ip administered once in 2 days for 2 weeks measured every day during compound dosing; format: organism-based; conditions: in vivo
Outline: (§1)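 NOD/SCID mice implanted subcutaneously in the underarm with 5 × 10^6 RAJI cells in 100 μL RPMI 1640 with 10% serum; tumours grown about 1 week, then mice randomized. Body weight recorded daily; organ weights taken at end.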

Raji = test: Antitumor activity against human Raji cells xenografted in NOD/SCID nude mouse assessed as reduction in tumor weight at 1 mg/kg, ip administered once in 2 days for 2 weeks relative to control; format: functional, organism-based
Outline: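 NOD/SCID mice were implanted subcutaneously in the underarm with RAJI cells (5 × 10^6 per 100 μL of RPMI 1640 with 10% serum). Tumours reached […] after 1 week, and mice were then randomised. […] Tumour volume was recorded daily and tumour weight at the end.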

Mus musculus [2] = test: Toxicity in NOD/SCID nude mouse xenografted with human Raji cells assessed as reduction in viscera weight at 1 mg/kg, ip administered once in 2 days for 2 weeks measured every day during compound dosing; format: organism-based; conditions: in vivo; outline: as §1

Q: `COc1cccc2c1C(=O)c1c(O)c3c(c(O)c1C2=O)C[C@@](O)(C(=O)CO)C[C@@H]3O[C@H]1C[C@H](N)[C@H](O)[C@H](C)O1` [DOXORUBICIN] was tested. Which Activity (Mus musculus [1]) did it give?
A: Its Activity is “Toxic”.

Q: And the Activity (Raji)?
A: The Activity was “Active”.

Q: What about the Activity (Mus musculus [2]) of the same compound?
A: Its Activity is “Toxic”.
